High-throughput results from PubChem.
ARFGAP1 inh – inhibitors of rat ARFGAP1 GAP activity, primary screen, biochemical, fluorescence polarization, GDP tracer | ADP-ribosylation factor GTPase-activating protein 1 (Rattus norvegicus), Q62848 | Arfgap1-stimulated ARF1 GTP hydrolysis, GDP FP detection | inhibition, % at 16.5 µM | 0.26% of 360,000 active;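 active means inhibition above a per-plate limit, mean inhibition of low control wells plus 3 SD, cut at about 25% in these data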;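 further: 0% = DMSO wells with enzyme and 100% = wells lacking Arfgap1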
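Material: rat Arfgap1 catalytic domain, aa 1-136; also added: human ARF1(Δ1-17)-GTP substrate; compound dosing: one concentration, 16.5 µM, DMSO 1.26%; incubation: GTP hydrolysis reaction 2 h at 25 °C; measured by: Tracer-displacement fluorescence polarization with EDTA stop, 620/688 nm; evaluation: % inhibition from polarization; repeats: one replicate per compound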
PP5 inh – PP5 phosphatase inhibitors, primary screen, biochemical, fluorescence. Serine/threonine-protein phosphatase 5 (Homo sapiens), P53041. purified PP5c, OMFP substrate fluorescence. inhibition, % at 6.7 µM. 0.18% of 320,000 active. AID 1987, 2009;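 active means inhibition above the campaign's mean inhibition across all tested compounds plus 3 SD, cut at about 9.5% in these data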;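 further: 0% = DMSO only and 100% = 100 µM cantharidin control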
Target sequence (P53041 whole entry, looked up): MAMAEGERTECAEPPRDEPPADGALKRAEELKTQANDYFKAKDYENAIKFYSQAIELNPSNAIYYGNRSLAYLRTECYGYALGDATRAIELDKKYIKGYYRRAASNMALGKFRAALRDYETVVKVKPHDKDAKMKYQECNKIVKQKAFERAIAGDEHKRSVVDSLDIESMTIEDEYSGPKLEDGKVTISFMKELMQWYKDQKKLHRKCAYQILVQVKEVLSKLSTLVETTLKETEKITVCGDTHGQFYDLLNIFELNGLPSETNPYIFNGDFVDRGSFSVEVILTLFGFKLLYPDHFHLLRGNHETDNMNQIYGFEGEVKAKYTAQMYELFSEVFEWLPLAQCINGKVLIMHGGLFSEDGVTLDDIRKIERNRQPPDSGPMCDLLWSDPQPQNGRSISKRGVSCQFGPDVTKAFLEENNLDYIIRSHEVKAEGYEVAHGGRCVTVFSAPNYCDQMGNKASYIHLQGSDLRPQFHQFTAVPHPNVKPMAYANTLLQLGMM
PKD1 kinase inh – inhibitors of human PKD1 kinase, biochemical, fluorescence polarization. Serine/threonine-protein kinase D1 (Homo sapiens), Q15139. 0.056% of 200,000 active. inhibition, % (test concentration not listed). PKD1 kinase fluorescence polarization assay; in the data active means inhibition above about 50%
ASAP1 GAP inh – inhibitors of human ASAP1 ArfGAP activity, primary screen, biochemical, fluorescence polarization; 0.19% of 360,000 active; inhibition, % at 16.5 µM; ASAP1-stimulated ARF1 GTP hydrolysis, GDP FP detection; AID 624377, 2012; in the data active means inhibition above about 25%;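 further: 0% = vehicle with enzyme and substrate and 100% = no enzyme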
ASAP1 GAP conf – ASAP1 GAP activity inhibitors, confirmation, biochemical, fluorescence polarization, human, triplicate; ASAP1-stimulated Arf1 GTPase, GDP fluorescence polarization; AID 624431, 2012; 37% of 620 active; shares compounds with ASAP1 GAP inh; inhibition, % at 16.5 µM;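 active means mean inhibition over triplicates exceeds the hit threshold derived for the earlier primary screening run, cut at about 25% in these data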
ARFGAP1 confirm – ARFGAP1 inhibitor hit confirmation, biochemical, fluorescence polarization, triplicate; shares compounds with ARFGAP1 inh; ARFGAP1-stimulated ARF1 GTP hydrolysis, GDP tracer FP; inhibition, % at 16.5 µM; 30% of 890 active; AID 651608, 2012;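 active means average inhibition over triplicates above the hit cutoff set in the earlier primary screen, cut at about 25% in these data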;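 further: 0% = Arfgap1 plus ARF1-GTP with DMSO and 100% = wells lacking Arfgap1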
An asterisk follows results filed as active; . = no result shown. Sampled rows, rich in hits. Any-hit rate of the full collection: about 0.54%.

SMILES	ARFGAP1 inh	PP5 inh	PKD1 kinase inh	ASAP1 GAP inh	ASAP1 GAP conf	ARFGAP1 confirm
CN1CCCC1CCNc1ccc2sc3ccccc3c(=O)c2c1 (stereo unspecified)	14	-4	.	3	.	.
C=CCN1C=C(C(=O)OCC)C(=O)CC1	3	.	.	-4	.	.
CCC(CC)c1nnc(NC(=O)c2cccc(S(=O)(=O)N3CCOCC3)c2)s1	28*	.	.	-3	.	-4
CC(=O)N(C)c1ccc(NC(=O)Nc2ccccc2C)cc1	5	1	0	14	.	.
O=C(Nc1cccc(-c2nc3ccccc3[nH]2)c1)c1cccc(NC(=O)c2ccco2)c1	77*	3	-1	44*	76*	123*
COc1cccc(NC(=O)CN(C)C(=O)c2ccc(N3CCOCC3)c([N+](=O)[O-])c2)c1	13	2	.	3	.	.
COc1ccc(C(=O)Nc2ccc3nc(N4CCN(C)CC4)cc(C)c3c2)c(OC)c1	50*	1	.	37*	66*	71*
O=C(O)c1cc(NN=Nc2cccc([N+](=O)[O-])c2)cc([N+](=O)[O-])c1	48*	0	.	29*	81*	94*
COc1cccc(NC(=O)N(C)C[C@H]2OCc3cn(nn3)CCCC(=O)N([C@H](C)CO)C[C@@H]2C)c1	17	.	.	10	.	.
COc1ccc(C2C(C(=O)c3ccccc3)N3c4ccccc4C=CC3C2[N+](=O)[O-])cc1 (stereo unspecified)	27*	.	-2	29*	12	10
O=C(N/N=C/C=C\c1ccccc1[N+](=O)[O-])c1cccs1	4	2	3	6	.	.
COc1ccc(C=NNC(=O)CCCC(=O)NN=Cc2ccc(OC)c(OC)c2)cc1OC	1	.	.	11	.	.
COc1ccc(C=NN(C)C(=O)Nc2cccc(Cl)c2)cc1OC	3	.	.	6	.	.
Cc1nn(-c2ccccc2)c(N)c1N=Nc1cccc(S(=O)(=O)N2CCOCC2)c1	29*	3	.	5	.	6
CCOc1cc(/C=N/n2c(C)nnc2C)ccc1O	28*	3	.	5	.	7
COc1ccc(/C=C2\C(=O)NC(=O)c3ccccc32)cc1OC	33*	.	.	44*	41*	19
O=C(CSc1ncn[nH]1)NCc1ccccc1Cl	25*	3	.	-3	.	-2
O=S(=O)(O)c1cc(O)ccc1O	-9	0	.	4	.	.
CCOc1ccc(NC(=O)CNC(=O)c2nn(-c3ccc(OC)c(OC)c3)c(=O)c3ccccc23)cc1	14	0	.	5	.	.
CCCOC(=O)c1ccc(Oc2cn[nH]c2-c2ccc(OC)cc2O)cc1	30*	8	-1	12	.	21
ON=C1c2cc(OCCN3CCCCC3)ccc2-c2ccc(OCCN3CCCCC3)cc21	.	0	.	.	.	.
CC1=[N+](C)c2ccc3ccccc3c2C1(C)C	31*	3	8	26*	22	18
O=C(NCc1ccccc1Cl)c1ccc(NC2=NC3CS(=O)(=O)CC3S2)cc1 (stereo unspecified)	27*	2	.	9	.	0
Oc1ccccc1C=NNC(=S)NN=Cc1ccccc1O	55*	.	.	32*	58*	71*
O=C(C(=O)N1CCN(C(=O)c2cccs2)CC1)c1cccc(C(F)(F)F)c1	9	.	.	9	.	.
Cc1[nH][nH]c(=O)c1C(c1ccc(-c2cccc(C(=O)O)c2)o1)c1c(C)[nH][nH]c1=O	31*	0	1	26*	-3	-10
C[C@@H]1CN([C@@H](C)CO)C(=O)c2cc(Br)cnc2O[C@@H]1CN(C)Cc1ccccn1	0	.	.	-8	.	.
O=C(NCc1cccnc1)c1ccc(COc2ccc(Cl)cc2)cc1	28*	1	5	18	.	1
